CFTR F508del cor – F508del CFTR correction, initial screen, CFBE line, single point. CFBE cells, YFP halide quenching; stimulated with forskolin plus potentiator P3; % fluorescence drop versus neutral controls. activity (quench increase), % at 7.58 µM. actives 0.36% (n = 350,000). AID 720511, 2013;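 active means mean added fluorescence quench of at least 8% versus neutral control, with both replicates also reaching 8%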;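 further: cells transiently co-express mutant CFTR-F508del with the halide-sensitive YFP; corrector assay measuring rescue of mutant channel to the surface after 24 h compound exposure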
S100A4 inh HTS – inhibitors of S100A4-myosin IIA peptide binding, primary screen, biochemical, fluorescence polarization, TAMRA-MyoIIA peptide; Protein S100-A4 (Homo sapiens), P26447; inhibition, % at 10.7 µM; actives 0.14% (n = 360,000);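 active means mean inhibition of at least 70% across replicates, with every replicate also reaching that level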
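Material: S100A4 monomer (human). Medium: Calcium-containing HEPES buffer, pH 7.2. Probe or stimulus: labelled myosin peptide probe, 5 nM. Compound dosing: one concentration per compound. Timing: polarization read 5 min after assay mix addition, stable 5–60 min. Benchmarks: DMSO as neutral control, TFP as positive control.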
rRNA inh HTS – reduced GFP signal of wild-type E. coli, primary screen, bacterial rRNA inhibitor project, GFP/RFP fluorescence, OD600, single point | E. coli WT GFP vs humanized-ribosome RFP mutants, 24 h; hits give low values; DMSO median 0, no signal -100 | GFP signal change (wild-type ribosome), % (test concentration not listed) | actives 1.6% (n = 350,000) | AID 720706, 2013;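 active means significant combined selectivity score with lowered wild-type GFP, culture density cut under 30%, mutant RFP and density less affected; inactive means any of these conditions unmet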
SIRT5 block – SIRT5 desuccinylase inhibitors, primary screen, biochemical, fluorescence imaging, single point, set 5; Purified SirT5, succinyl-peptide AMC, trypsin-coupled fluorescence; actives 1.1% (n = 330,000); NAD-dependent protein deacylase sirtuin-5, mitochondrial (Homo sapiens), Q9NXA8; inhibition, % at 15 µM; in the data active means inhibition above about 15%
ERAP1 inh – human ERAP1 aminopeptidase inhibitors, primary screen, biochemical, single point, plate reader; recombinant ERAP1, Leu-AMC fluorescence, 60 min; inhibition, % at 10.7 µM; actives 0.15% (n = 340,000);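 active means mean replicate inhibition of at least 30%, or all replicates individually reaching that 30% level; inactive means mean below 30% and not every replicate reaching it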
Target sequence (Q9NZ08 whole entry, looked up): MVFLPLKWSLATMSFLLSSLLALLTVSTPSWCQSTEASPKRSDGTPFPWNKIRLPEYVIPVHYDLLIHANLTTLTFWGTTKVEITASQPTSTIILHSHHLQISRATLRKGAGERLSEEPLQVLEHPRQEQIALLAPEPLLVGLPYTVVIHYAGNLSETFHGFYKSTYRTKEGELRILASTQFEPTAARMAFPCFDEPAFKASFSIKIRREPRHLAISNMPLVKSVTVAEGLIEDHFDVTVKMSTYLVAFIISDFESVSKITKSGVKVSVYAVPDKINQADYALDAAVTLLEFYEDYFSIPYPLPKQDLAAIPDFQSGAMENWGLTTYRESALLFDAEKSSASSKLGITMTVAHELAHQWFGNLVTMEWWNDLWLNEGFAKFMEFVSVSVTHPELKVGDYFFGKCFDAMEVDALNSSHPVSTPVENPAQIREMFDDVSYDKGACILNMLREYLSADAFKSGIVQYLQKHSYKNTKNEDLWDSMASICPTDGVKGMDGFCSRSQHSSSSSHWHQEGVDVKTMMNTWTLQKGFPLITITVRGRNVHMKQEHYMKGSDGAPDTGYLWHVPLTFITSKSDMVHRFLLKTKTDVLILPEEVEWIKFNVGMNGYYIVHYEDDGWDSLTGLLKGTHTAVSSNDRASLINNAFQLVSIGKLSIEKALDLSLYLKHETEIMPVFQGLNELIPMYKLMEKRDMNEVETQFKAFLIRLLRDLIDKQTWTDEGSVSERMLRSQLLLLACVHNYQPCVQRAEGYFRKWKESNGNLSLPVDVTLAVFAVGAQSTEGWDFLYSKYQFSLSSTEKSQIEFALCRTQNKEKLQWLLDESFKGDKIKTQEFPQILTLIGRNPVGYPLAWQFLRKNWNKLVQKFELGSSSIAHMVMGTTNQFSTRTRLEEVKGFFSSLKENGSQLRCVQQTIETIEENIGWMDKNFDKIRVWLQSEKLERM
Numbers stand for hits; . = inactive; / = no result given. In the library only some 3.1% were active in any assay of this set; here they are far more common.

SMILES	CFTR F508del cor	S100A4 inh HTS	rRNA inh HTS	SIRT5 block	ERAP1 inh
O=C(NC(=S)Nc1ccccc1N1CCOCC1)c1ccccc1F	.	.	-34.0	.	.
CCCCCCCc1ccc(-c2ccc(O)cc2)nc1	.	.	.	.	.
COC(=O)c1ccc(CSc2nnc(CS(=O)Cc3ccc(Br)cc3)n2-c2ccccc2)cc1 (stereo unspecified)	.	.	.	18	.
O=C(NCCCCc1ccccc1)c1cccc(NC(=O)C2CCC2)c1	.	.	.	.	/
CC(C(=O)Nc1ccc(F)c(F)c1F)N(C)Cc1cccs1 (stereo unspecified)	.	.	.	16.3	.
CC(=O)N1[C@@H]2c3cccc(=O)n3C[C@@H]2[C@@H](CO)[C@@H]1C(=O)N[C@H](C)c1ccccc1	.	.	.	.	.
CC(Cl)C(=O)NN=C(c1ccccc1)c1ccccc1 (stereo unspecified)	.	.	.	/	/
CCCCCCCCCCCCCCCC[n+]1cccc2ccccc21	/	.	.	.	108
S=c1nc[nH]c2nc[nH]c12	.	.	.	.	.
O=C(C1CCCC1)N1CC2(C1)[C@@H](c1ccccc1)[C@@H](CO)N2C(=O)CC1CC1	.	.	.	.	.
CO[C@@H]1CN(C)C(=O)c2ccc(NC(=O)CC(F)(F)F)cc2OC[C@H](C)N(C(C)=O)C[C@@H]1C	.	.	.	/	.
O=S(=O)(c1ccc(F)cc1)N1CCCCN2[C@@H](CO)[C@H](c3ccc(C#CC4CCCC4)cc3)[C@@H]2C1	.	.	/	27.3	.
COC(=O)[C@@H]1[C@@H](CO)[C@@H]2Cn3c(ccc(C4=CCCCC4)c3=O)[C@@H]2N1Cc1ccc2c(c1)OCO2	/	.	.	/	.
C[C@@H]1CCCCO[C@H](CN(C)S(=O)(=O)c2cccs2)[C@@H](C)CN([C@@H](C)CO)C(=O)c2cc(NC(=O)C3CCCCC3)ccc2O1	.	.	.	.	.
COc1cccc(NC(=O)N2CC(=O)N3[C@H](CO)[C@H](c4ccc(C#CCC5CCCC5)cc4)[C@@H]3C2)c1	.	.	.	24	.
CCOc1ccccc1N(C(=O)c1ccccc1Cl)C1=NC(C)(C)CS1	.	.	-23	.	.
CCCC(=O)Nc1ccc2c(c1)OC[C@@H](C)NC[C@H](C)[C@@H](OC)CN(C)C2=O	.	.	.	.	/
CSC1=NSC2=NC(=O)/C(=C/c3coc4ccc(O)cc4c3=O)C(=N)N12	.	.	.	20.7	.
Oc1ccc(-c2cnns2)c(O)c1	.	.	.	31	.
Cc1noc(C)c1S(=O)(=O)Nc1ccc2c(c1)C(=O)N([C@H](C)CO)C[C@H](C)[C@@H](CN(C)C(=O)Cc1ccccc1)OCCCC[C@H](C)O2	.	.	.	.	.
C[C@@H]1CN([C@@H](C)CO)C(=O)c2cc(NS(=O)(=O)c3ccc(Cl)cc3)ccc2O[C@@H]1CN(C)Cc1ccc(Oc2ccccc2)cc1	.	.	.	.	.
C/C=C/c1ccc2c(c1)O[C@H](CN(C)S(=O)(=O)c1ccc(C)cc1)[C@H](C)CN([C@H](C)CO)S2(=O)=O	.	.	.	.	.
Cn1c(N)c(C(=O)COC(=O)CSc2ccccc2)c(=O)n(C)c1=O	.	.	-18	.	.
COc1ccc(C(=O)NCC(c2ccco2)N2CCc3ccccc32)c(OC)c1 (stereo unspecified)	.	.	-24	.	.
c1csc(Cn2c(-c3cccs3)nc3ccccc32)c1	/	.	.	.	.
SMILES	CFTR F508del cor	S100A4 inh HTS	rRNA inh HTS	SIRT5 block	ERAP1 inh
O=C(C[C@@H]1C=C[C@@H](NC(=O)C2CC2)[C@@H](CO)O1)NCc1ccncc1	.	.	.	.	.
O=C1CCC(C(=O)N2CCCCCC2)CN1Cc1cccc(C(F)(F)F)c1 (stereo unspecified)	.	.	.	18	.
COc1ccc(NC(=O)N(C)C[C@H]2Oc3ccc(NS(=O)(=O)c4ccccc4)cc3CC(=O)N([C@@H](C)CO)C[C@H]2C)cc1	.	.	.	.	.
C[C@H]1CN([C@@H](C)CO)C(=O)c2cc(NC(=O)NC3CCCCC3)ccc2O[C@H]1CN(C)C(=O)NC1CCCCC1	.	.	.	.	.
C[C@@H]1CCCCO[C@H](CN(C)C(=O)CCCN(C)C)[C@@H](C)CN([C@@H](C)CO)C(=O)c2cc(NC(=O)NC3CCCCC3)ccc2O1	.	.	.	.	.
COc1cc2c(cc1OC)C(c1cccs1)N(C(=O)c1cccnc1)CC2 (stereo unspecified)	9.9	.	.	.	.
NC(=O)CSc1nc2cc([N+](=O)[O-])ccc2n1-c1cccc(C(F)(F)F)c1	.	.	-22.1	.	.
O=C(Nc1cccc(F)c1)N1CC(=O)N2[C@H](CO)[C@@H](c3ccc(C#CCC4CCCC4)cc3)[C@H]2C1	.	.	.	.	.
COc1ccc(/C=N/n2cnc3c([nH]c4ccc(C)cc43)c2=O)cc1CN1CCCC1	.	.	.	.	.
O=C(NCCOc1ccccc1)c1cc([N+](=O)[O-])ccc1N1CCOCC1	12	.	.	.	.
CCn1c(C)nc2cc(C(=O)NNC(=O)Nc3ccc(Cl)c(Cl)c3)ccc21	.	.	.	18	.
COc1ccc(NC(=O)Nc2cc(C(C)(C)C)on2)cc1OC	.	.	-26	.	.
C[C@@H]1CN([C@@H](C)CO)C(=O)c2cc(-c3cccc(F)c3)cnc2O[C@H]1CN(C)C(=O)C1CCCCC1	.	.	.	.	.
O=C(CCN1CCCCC1)NCC[C@@H]1CC[C@H](NC(=O)Nc2ccc(Cl)cc2)[C@H](CO)O1	.	.	.	.	.
C[C@H](CO)N1C[C@H](C)[C@@H](CN(C)Cc2ccc(C(=O)Nc3ccccc3N)cc2)OCCCC[C@H](C)Oc2ccc(N(C)C)cc2C1=O	/	/	.	/	/
Nc1cc(S(=O)(=O)c2ccc(O)c(N)c2)ccc1O	.	.	.	16	.
CCCCCN(C(=O)CCC(=O)OCC(=O)c1ccc(C(C)(C)C)cc1)c1c(N)n(CCCC)c(=O)[nH]c1=O	.	.	.	.	.
O=C(CNC(=O)c1ccco1)OCc1ccc(C(=O)c2ccccc2)cc1	.	.	-33	.	.
COc1cc([N+](=O)[O-])ccc1NC(=S)NNC(=O)c1ccc2c(c1)OCO2	.	.	-16.6	.	.
O=C1Nc2ccccc2-c2nnnn2C1N1CCCC1 (stereo unspecified)	.	.	/	17.9	.
O=C(CCCC(=O)Nc1cccc(Br)c1)N/N=C/c1cc([N+](=O)[O-])ccc1O	.	.	.	.	.
C[C@@H]1CN([C@H](C)CO)C(=O)c2cc(-c3ccccc3)cnc2O[C@@H]1CN(C)C(=O)Cc1ccccn1	.	.	.	.	.
CCC(=O)N1[C@@H](CO)[C@@H](c2ccc(-c3cccc(F)c3)cc2)[C@@H]1CN(C)C(C)=O	.	.	.	.	.
